In ChEMBL document CHEMBL1177643, “Synthesis, DNA-binding ability and anticancer activity of benzothiazole/benzoxazole-pyrrolo[2,1-c][1,4]benzodiazepine conjugates” (Bioorg Med Chem, 2010) one finds Activity data, which are given here for one compound.

The subject of experiment [1] is A-375. In words: Cell cycle arrest in human A375 cells assessed as accumulation at sub-G0 phase at 0.5 uM after 24 hrs using propidium iodide staining by flow cytometry. The format is functional. In short, it runs like this:
(§1)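 A375 cells (5×10^5) grown 24 h, then exposed to compound 24 h (DMSO control). Trypsin–EDTA harvest, fixed in ice-cold 70% ethanol at 4 °C 30 min, RNase A 37 °C 30 min, propidium iodide staining. DNA content measured by flow cytometry on 20,000 events, gated as sub-G1/G0, G1, S and G2/M.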
Background: Flow cytometry measures light scatter and fluorescence of single cells or particles in a stream.

In experiment [2] the test system is A-375. In words: Cell cycle arrest in human A375 cells assessed as accumulation at G0/G1 phase at 1 uM after 24 hrs using propidium iodide staining by flow cytometry. It is filed as functional. In short, it runs like this: as §1
The subject of experiment [3] is A-375. In words: Cell cycle arrest in human A375 cells assessed as accumulation at G1 phase at 1 uM after 24 hrs using propidium iodide staining by flow cytometry. It is filed as functional. An outline of the steps:
as §1

The subject of experiment [4] is A-375. In words: Cell cycle arrest in human A375 cells assessed as accumulation at S phase at 0.5 uM after 24 hrs using propidium iodide staining by flow cytometry. The format is functional. In short, it runs like this:
as §1

Experiment [5] concerns A-375. The experiment is described as follows: Cell cycle arrest in human A375 cells assessed as accumulation at G0 phase at 2 uM after 24 hrs using propidium iodide staining by flow cytometry. It is filed as functional. An outline of the steps: as §1
Experiment [6] deals with A-375. In words: Cell cycle arrest in human A375 cells assessed as accumulation at S phase at 1 uM after 24 hrs using propidium iodide staining by flow cytometry. It is filed as functional. In short, it runs like this:
as §1

Experiment [7] relates to A-375. The experiment is described as follows: Cell cycle arrest in human A375 cells assessed as accumulation at sub-G0 phase at 1 uM after 24 hrs using propidium iodide staining by flow cytometry. It is filed as functional. In short, it runs like this: as §1
Experiment [8] deals with A-375. The experiment is described as follows: Cell cycle arrest in human A375 cells assessed as accumulation at S phase at 2 uM after 24 hrs using propidium iodide staining by flow cytometry. It is filed as functional. In short, it runs like this: as §1
In another experiment the test system is Calf thymus DNA. The experiment is described as follows: Binding affinity to calf thymus duplex-form DNA assessed as cleavage of pBR322 after 16 hrs by restriction endonuclease digestion assay in presence of BamHI. The following applies: Bos taurus. The format is nucleic-acid assay. In short, it runs like this: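 pBR322 DNA (500 ng) preincubated with compound (5–30 μM) 16 h at 37 °C, then digested with BamHI (20 U) 1 h at 37 °C. Products run on 1% agarose in Tris–acetate EDTA, 80 V, 2 h. Read-out was ethidium bromide staining under UV, with an undigested and a fully digested control.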

The subject of experiment [9] is A-375. The experiment is described as follows: Cell cycle arrest in human A375 cells assessed as accumulation at G1 phase at 0.5 uM after 24 hrs using propidium iodide staining by flow cytometry. It is filed as functional. In short, it runs like this:
as §1

Experiment [10] deals with A-375. The experiment is described as follows: Cell cycle arrest in human A375 cells assessed as accumulation at G2/M phase at 2 uM after 24 hrs using propidium iodide staining by flow cytometry. The format is functional. In short, it runs like this:
as §1

Experiment [11] has as its system A-375. The experiment is described as follows: Cell cycle arrest in human A375 cells assessed as accumulation at G0/G1 phase at 0.5 uM after 24 hrs using propidium iodide staining by flow cytometry. It is filed as functional. An outline of the steps:
as §1

For experiment [12], the system named is A-375. The experiment is described as follows: Cell cycle arrest in human A375 cells assessed as accumulation at sub-G0 phase at 2 uM after 24 hrs using propidium iodide staining by flow cytometry. It is filed as functional. An outline of the steps: as §1
In experiment [13] the test system is A-375. In words: Cell cycle arrest in human A375 cells assessed as accumulation at G0 phase at 1 uM after 24 hrs using propidium iodide staining by flow cytometry. The format is functional. An outline of the steps: as §1
Experiment [14] has as its system A-375. In words: Cell cycle arrest in human A375 cells assessed as accumulation at G2/M phase at 0.5 uM after 24 hrs using propidium iodide staining by flow cytometry. The format is functional. An outline of the steps:
as §1

Experiment [15] relates to A-375. In words: Cell cycle arrest in human A375 cells assessed as accumulation at G2/M phase at 1 uM after 24 hrs using propidium iodide staining by flow cytometry. The format is functional. In short, it runs like this: as §1
Experiment [16] deals with A-375. The experiment is described as follows: Cell cycle arrest in human A375 cells assessed as accumulation at G0/G1 phase at 2 uM after 24 hrs using propidium iodide staining by flow cytometry. The format is functional. In short, it runs like this:
as §1

Experiment [17] concerns A-375. The experiment is described as follows: Cell cycle arrest in human A375 cells assessed as accumulation at G0 phase at 0.5 uM after 24 hrs using propidium iodide staining by flow cytometry. The format is functional. An outline of the steps:
as §1

Experiment [18] concerns A-375. In words: Cell cycle arrest in human A375 cells assessed as accumulation at G1 phase at 2 uM after 24 hrs using propidium iodide staining by flow cytometry. It is filed as functional. In short, it runs like this: as §1

Turning to `COc1cc2c(cc1O)N=C[C@@H]1CCCN1C2=O`, the Activity turned out to be 2.23% in the experiment on A-375 [1]; 88.63% in the experiment with A-375 [2]; 74.22% in the experiment on A-375 [3]; 79.42% in the experiment on A-375 [4]; 10.7% in the experiment on A-375 [5]; 5.03% in the experiment with A-375 [6]. For the same compound, the Activity is 14.41% with A-375 [7]; 13.54% in the experiment on A-375 [8]; “Dose-dependent effect” in the experiment on Calf thymus DNA; 79.42% with A-375 [9]; 8.53% with A-375 [10]; 83.15% in the experiment with A-375 [11]. For the same compound, the Activity in the experiment with A-375 [12] came to 26.75%; with A-375 [13] it was 14.41%; with A-375 [14], 6.45%; in the experiment on A-375 [15] it was 6.34%; in the experiment on A-375 [16], 77.93%; in the experiment on A-375 [17] it was 3.73%. The Activity in the experiment with A-375 [18] is recorded as 67.23%.
